PTEN del growth = PTEN-deleted cell growth suppression; HCT116 PTEN-null viability, CellTiter-Glo, 60 h; hits give low values; AID 827; viability, % at 10 µM; hit rate 1.2% among 140,000;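 active means viability at or below a set limit, 4 SD under the median of all tested compounds, cut at about 3.7% in these data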;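 further: PTEN knockout HCT116 line with beta catenin targeted HCT116 as companion control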
H69AR growth 86K = blocks growth of human H69AR lung tumor cells | H69AR lung tumor viability, ATP luminescence, 72 h; hits give low values | viability, % at 10 µM | hit rate 6% among 85,000 | AID 598;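 active means viability at or below 40%; inactive means viability above 40%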;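 further: multidrug resistant small cell line overexpressing MRP-1 efflux transporter; 100% = mean luminescence of untreated control wells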
Fibroblast inh = blocks proliferation of human lung fibroblasts; LL 47 human lung fibroblast viability, ATP luminescence; hits give low values; viability, % at 10 µM; hit rate 1.1% among 85,000;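 active means viability at or below 50% in the single dose screen; inactive means viability above 50%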;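 further: compound exposure lasted 72 h before the ATP readout; 100% = median luminescence of untreated cell-only wells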
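Material: human LL 47 lung fibroblast cells; quantity: 1,150 cells/well; medium: IMEM plus 15% FBS; doses: 0.1% DMSO in all compound wells; timing: overnight attachment after seeding, then 72 h compound exposure at 37 °C; detection: CellTiter-Glo luminescence; measure: % viability of median cell-only signal; controls: cell-only wells, no compound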
HUVEC prolif 384 = blocks proliferation of human endothelial cells. viability, % at 10 µM (by protocol). AID 648. HUVEC proliferation, CellTiter-Glo luminescence, 72 h; hits give low values. hit rate 1.1% among 86,000;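 active means viability at or below 30%; inactive means viability above 30%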;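 further: 100% = median luminescence of DMSO-only cell control wells on each plate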
bCat KO growth = beta-catenin-lacking colon tumor cell growth suppression; HCT116 beta-catenin knockout viability, CellTiter-Glo, 60 h; hits give low values; hit rate 1.5% among 140,000; viability, % at 10 µM;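 active means viability at or under a set limit, the compound median less 4 SD, cut at about 6% in these data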;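 further: 0% = Hyamine 1622 control at 20 µM and 100% = untreated cell control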
The depositor's hits bear a star; / = not tested or not shown. Many of the other results were omitted from the sample, so hits are more common in it than they were.

SMILES	PTEN del growth	H69AR growth 86K	Fibroblast inh	HUVEC prolif 384	bCat KO growth
Clc1ccc2c(N/N=C/c3ccc(Br)cc3)ccnc2c1	1.3*	/	/	/	1.5*
Cc1cccc(-n2c(=S)[nH]c3c(oc4ccccc43)c2=O)c1	90	/	/	/	99
COc1ccc(C2C(C#N)=C(N)N(c3cccnc3)C3=C2C(=O)CC(C)(C)C3)cc1OC (centres undefined)	87	/	/	/	84
COc1cc(-c2nc(-c3ccccc3)c(-c3ccc(F)cc3)[nH]2)cc2c1OCO2	76	/	/	/	68
O=C(NC(=Nc1nc2ccccc2o1)NC(=O)c1ccccc1)c1ccccc1	102	/	/	/	91
COc1ccc(C(C)=O)cc1CSc1nncn1-c1ccccc1	102	/	/	/	94
Cc1ccc(C(=O)OCC(=O)c2c[nH]c3ccccc23)cc1S(=O)(=O)N1CCCCC1	86	/	/	/	90
O=[N+]([O-])c1ccccc1SN(Cc1ccccc1)c1ccccn1	67	/	/	/	70
Cc1ccc(C(=O)Nc2cc3c(oc2=O)CCCC3=O)cc1	96	/	/	/	95
CC(=O)Nc1nc(NC(=O)/C=C/c2ccccc2)n(-c2ccccc2)n1	19	/	/	/	26
O=C(Nc1ccc(-c2noc(CCc3ccccc3)n2)cc1)c1cccnc1	85	5.5*	87	68	78
Cn1c(=O)c2c(SCc3ccccc3)nc(-c3ccco3)nc2n(C)c1=O	63	51	63	67	73
Cc1ccc(-c2nn(CC(=O)NCCN3CCOCC3)c(=O)c3ccccc23)cc1	95	93	100	95	87
COCCOC(=O)c1[nH]c2c(c1C)C(=O)CC(c1ccccc1)C2 (centres undefined)	20	39*	56	43	17
CCOc1ccc2nc(NC3=NC(C)(C)C=C(C)N3)nc(C)c2c1	12	/	/	/	5.0*
CCOC(=O)c1[nH]cnc1C(=O)NC(C)C	104	95	103	93	90
COc1cc(-c2ncc3ccccn23)cc(OC)c1OC	90	/	/	/	84
Nc1nc2ccccc2n1/N=C/c1cccnc1	91	63	/	110	94
CCCCC(=O)c1c(O)c2ccccc2oc1=O	97	/	/	/	96
CCCC(=Nc1ccc(N)cc1)C1=C(O)C(C(=O)OC)C(C)(C)CC1=O (centres undefined)	96	20*	100	88	104
Nc1ccc(-c2cc(-c3ccc(N)cc3)nc(-c3ccccc3)n2)cc1	93	/	/	/	92
COc1ccc(-n2nc(C(=O)Nc3ccc(OC)c(OC)c3)c3c4ccccc4n(C)c3c2=O)cc1	3.5*	9.2*	77	30	3.7*
Cc1ccc(C(=O)Cn2c(C(=O)/C=C/c3ccccc3)nc3ccccc32)cc1	9	/	/	/	14
CC(C)(C)c1ccc(OCC(=O)N/N=C/c2cc(Br)ccc2OC(=O)c2ccco2)cc1	5	/	/	/	4.8*
CCCCC(CCCC)=N/N=C/c1c(O)n(CC)c2cc(C3=NNC(=O)CC3)ccc12	31	33*	78	100	39
SMILES	PTEN del growth	H69AR growth 86K	Fibroblast inh	HUVEC prolif 384	bCat KO growth
CC(=O)c1c(C)[nH]c(C(=O)N2CCN(c3cc(Cl)ccc3C)CC2)c1C	18	17*	55	51	20
Cc1ccc(S(=O)(=O)N(C(=O)c2ccncc2)c2ccc(OC(=O)c3ccncc3)c3ccccc23)cc1	6	/	/	/	9
COc1ccc2[nH]c(-c3ccc(C)cc3)cc(=O)c2c1	35	/	/	/	41
O=C(CC1(O)C(=O)N(Cc2ccccc2)c2ccccc21)c1ccc2c(c1)OCO2 (centres undefined)	91	76	100	93	103
Cc1ccc(-c2nc(N/N=C/c3cccnc3)c3ccccc3n2)cc1	79	26*	50	57	73
CNc1ccc(Br)cc(C(=O)/C=C/c2cccc(OC)c2)c1=O	25	-0.2*	8.8*	22*	24
CCOc1ccc(N(CC(=O)Nc2ccc(C)c(C)c2)S(=O)(=O)c2c(C)noc2C)cc1	27	48	90	67	29
CC1CC(NC(=O)N(C)C)N(C)C(=O)N1 (centres undefined)	93	/	/	/	83
O=C(Nc1ccc(C(F)(F)F)cc1)c1cccnc1N1CCOCC1	91	39*	83	82	95
Cc1ccc(C(=O)NCC(=O)OCC(=O)Nc2ccccc2[N+](=O)[O-])cc1	101	/	/	/	98

Compound activity (PubChem BioAssay)
